Results: ChEMBL document CHEMBL4715736, “Identification of anticancer agents based on the thieno[2,3-b]pyridine and 1H-pyrazole molecular scaffolds” (2016)

Tests used:
Format in all cases: functional
[1] = test system: HT-29; assay: Growth inhibition of human HT-29 cells assessed as cell growth at 10 uM incubated for 48 hrs by sulforhodamine B assay relative to control; settings: read-out: Activity
Outline: (§1)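 Submitted to the NCI Developmental Therapeutics Program for the NCI60 human tumour cell line panel. First screen at a single 10 µM concentration. Read-out is growth relative to untreated control cells set at 100%.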

[2] = test system: HCT-116; assay: Growth inhibition of human HCT-116 cells assessed as cell growth at 10 uM incubated for 48 hrs by sulforhodamine B assay relative to control; settings: read-out: Activity; outline: as §1
[3] = test system: HT-29; assay: Growth inhibition of human HT-29 cells assessed as cell growth at 0.01 uM incubated for 48 hrs by sulforhodamine B assay relative to control; settings: read-out: Activity
[4] = test system: OVCAR-4; assay: Growth inhibition of human OVCAR-4 cells assessed as cell growth at 10 uM incubated for 48 hrs by sulforhodamine B assay relative to control; settings: read-out: Activity
Outline: (§2)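 Run by the NCI Developmental Therapeutics Program as part of its 60-line human tumour panel. Each compound tested at a single 10 µM dose. Growth expressed as % relative to untreated control cells (100%).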

[5] = test system: DU-145; assay: Growth inhibition of human DU-145 cells incubated for 48 hrs by sulforhodamine B assay; settings: for CC50: read-out: LC50 (the source's name)
Outline: (§3)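 NCI Developmental Therapeutics Program NCI60 panel. Compounds that were active in the 10 µM one-dose screen went on to dose–response testing. Growth at each concentration is expressed relative to untreated control (100%). GI50 (concentration giving 50% of maximal inhibition of proliferation) and TGI (concentration giving total growth inhibition) were derived from the curves.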

[6] = test system: TK-10; assay: Growth inhibition of human TK-10 cells assessed as cell growth at 10 uM incubated for 48 hrs by sulforhodamine B assay relative to control; settings: read-out: Activity; outline: as §2
[7] = test system: K562; assay: Growth inhibition of human K562 cells assessed as cell growth at 10 uM incubated for 48 hrs by sulforhodamine B assay relative to control; settings: read-out: Activity; outline: as §1
[8] = test system: RPMI-8226; assay: Growth inhibition of human RPMI-8226 cells assessed as cell growth at 0.01 uM incubated for 48 hrs by sulforhodamine B assay relative to control; settings: read-out: Activity
[9] = test system: UACC-62; assay: Growth inhibition of human UACC-62 cells assessed as cell growth at 1 uM incubated for 48 hrs by sulforhodamine B assay relative to control; settings: read-out: Activity
[10] = test system: NCI-H23; assay: Growth inhibition of human NCI-H23 cells assessed as cell growth at 0.1 uM incubated for 48 hrs by sulforhodamine B assay relative to control; settings: read-out: Activity
[11] = test system: NCI-H460; assay: Growth inhibition of human NCI-H460 cells assessed as cell growth at 10 uM incubated for 48 hrs by sulforhodamine B assay relative to control; settings: read-out: Activity; outline: as §1
[12] = test system: HOP-92; assay: Growth inhibition of human HOP-92 cells assessed as cell growth at 1 uM incubated for 48 hrs by sulforhodamine B assay relative to control; settings: read-out: Activity
[13] = test system: SW-620; assay: Growth inhibition of human SW-620 cells assessed as cell growth at 10 uM incubated for 48 hrs by sulforhodamine B assay relative to control; settings: read-out: Activity; outline: as §2
[14] = test system: BT-549; assay: Growth inhibition of human BT-549 cells assessed as cell growth at 10 uM incubated for 48 hrs by sulforhodamine B assay relative to control; settings: read-out: Activity
Outline: (§4)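 NCI Developmental Therapeutics Program NCI60 human tumour cell line panel, one-dose primary screen with every compound at 10 µM. Growth is expressed as % of untreated control cells (100%).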

[15] = test system: Hs-578T; assay: Growth inhibition of human Hs-578T cells assessed as cell growth at 10 uM incubated for 48 hrs by sulforhodamine B assay relative to control; settings: read-out: Activity; outline: as §1
[16] = test system: SF-268; assay: Growth inhibition of human SF-268 cells assessed as cell growth at 10 uM incubated for 48 hrs by sulforhodamine B assay relative to control; settings: read-out: Activity; outline: as §2
[17] = test system: SK-OV-3; assay: Growth inhibition of human SK-OV-3 cells assessed as cell growth at 10 uM incubated for 48 hrs by sulforhodamine B assay relative to control; settings: read-out: Activity; outline: as §2
[18] = test system: DU-145; assay: Growth inhibition of human DU-145 cells assessed as cell growth at 100 uM incubated for 48 hrs by sulforhodamine B assay relative to control; settings: read-out: Activity; outline: as §3
[19] = test system: ACHN; assay: Growth inhibition of human ACHN cells assessed as cell growth at 10 uM incubated for 48 hrs by sulforhodamine B assay relative to control; settings: read-out: Activity; outline: as §4
[20] = test system: NCI/ADR-RES; assay: Growth inhibition of human NCI/ADR-RES cells assessed as cell growth at 10 uM incubated for 48 hrs by sulforhodamine B assay relative to control; settings: read-out: Activity; outline: as §1
[21] = test system: NCI-H322M; assay: Growth inhibition of human NCI-H322M cells assessed as cell growth at 10 uM incubated for 48 hrs by sulforhodamine B assay relative to control; settings: read-out: Activity; outline: as §1
[22] = test system: MCF7; assay: Growth inhibition of human MCF7 cells assessed as cell growth at 10 uM incubated for 48 hrs by sulforhodamine B assay relative to control; settings: read-out: Activity; outline: as §1
[23] = test system: SK-MEL-2; assay: Growth inhibition of human SK-MEL-2 cells assessed as cell growth at 1 uM incubated for 48 hrs by sulforhodamine B assay relative to control; settings: read-out: Activity
[24] = test system: A549; assay: Growth inhibition of human A549/ATCC cells assessed as cell growth at 100 uM incubated for 48 hrs by sulforhodamine B assay relative to control; settings: read-out: Activity; outline: as §3
[25] = test system: SK-MEL-2; assay: Growth inhibition of human SK-MEL-2 cells assessed as cell growth at 10 uM incubated for 48 hrs by sulforhodamine B assay relative to control; settings: read-out: Activity; outline: as §2
[26] = test system: CAKI-1; assay: Growth inhibition of human CAKI-1 cells assessed as cell growth at 10 uM incubated for 48 hrs by sulforhodamine B assay relative to control; settings: read-out: Activity; outline: as §3
[27] = test system: PC-3; assay: Growth inhibition of human PC-3 cells assessed as cell growth at 10 uM incubated for 48 hrs by sulforhodamine B assay relative to control; settings: read-out: Activity; outline: as §2
[28] = test system: SK-MEL-28; assay: Growth inhibition of human SK-MEL-28 cells assessed as cell growth at 10 uM incubated for 48 hrs by sulforhodamine B assay relative to control; settings: read-out: Activity; outline: as §2
[29] = test system: HCT-15; assay: Growth inhibition of human HCT-15 cells assessed as cell growth at 10 uM incubated for 48 hrs by sulforhodamine B assay relative to control; settings: read-out: Activity; outline: as §1
[30] = test system: NCI-H522; assay: Growth inhibition of human NCI-H522 cells assessed as cell growth at 10 uM incubated for 48 hrs by sulforhodamine B assay relative to control; settings: read-out: Activity; outline: as §1
[31] = test system: NCI-H226; assay: Growth inhibition of human NCI-H226 cells assessed as cell growth at 10 uM incubated for 48 hrs by sulforhodamine B assay relative to control; settings: read-out: Activity; outline: as §1
[32] = test system: COLO 205; assay: Growth inhibition of human COLO 205 cells assessed as cell growth at 10 uM incubated for 48 hrs by sulforhodamine B assay relative to control; settings: read-out: Activity; outline: as §3
[33] = test system: SR; assay: Growth inhibition of human SR cells assessed as cell growth at 10 uM incubated for 48 hrs by sulforhodamine B assay relative to control; settings: read-out: Activity; outline: as §2
[34] = test system: SNB-75; assay: Growth inhibition of human SNB-75 cells assessed as cell growth at 10 uM incubated for 48 hrs by sulforhodamine B assay relative to control; settings: read-out: Activity; outline: as §2

Row | SMILES | growth at 10 µM [2] | growth at 10 µM [4] | GI50 [5] | TGI [5] | CC50 [5] | growth at 10 µM [7] | growth at 0.01 µM [8] | growth at 10 µM [11] | growth at 1 µM [12] | growth at 10 µM [13] | growth at 10 µM [15] | growth at 10 µM [16] | growth at 100 µM [18] | growth at 10 µM [19] | growth at 10 µM [20] | growth at 10 µM [21] | growth at 10 µM [22] | growth at 100 µM [24] | growth at 10 µM [26] | growth at 10 µM [28] | further results
1 | Cc1cc(C)c(NC(=O)c2sc3nc4c(cc3c2N)CN(Cc2ccccc2)CC4)c(C)c1 | 16% | 44% | 2.62 µM | 7.65 µM | > 100 µM | 13% | 101% | 7% | 49% | 13% | 15% | 42% | -5% | 40% | -18% | 47% | 8% | 13% | 18% | 46% | growth at 10 µM [1]: 3%; growth at 0.01 µM [3]: 105%; growth at 10 µM [6]: 31%; growth at 1 µM [9]: 69%; growth at 0.1 µM [10]: 103%; growth at 10 µM [14]: 30%; growth at 10 µM [17]: 36%; growth at 1 µM [23]: 96%; growth at 10 µM [25]: 34%; growth at 10 µM [27]: 25%; growth at 10 µM [29]: 12%; growth at 10 µM [30]: -13%; growth at 10 µM [31]: 36%
2 | CCc1ccccc1NC(=O)c1sc2nc3c(cc2c1N)C(=O)CCC3 | 24% | 41% | 0.499 µM | > 100 µM | > 100 µM | 11% | 100% | 6.42% | 35% | 24% | 22.6% | 40.4% | 2% | 38% | 5% | 46.3% | 8.32% | 12% | 29.9% | 43.7% | growth at 10 µM [32]: -68%; growth at 10 µM [1]: 6%; growth at 0.01 µM [3]: 95%; growth at 10 µM [6]: 54.7%; growth at 10 µM [14]: 48%; growth at 10 µM [17]: 30%; growth at 10 µM [33]: 9.38%; growth at 10 µM [34]: -15.4%; growth at 1 µM [23]: 31%; growth at 10 µM [25]: 19.9%; growth at 10 µM [29]: 29%; growth at 10 µM [30]: -11.6%; growth at 10 µM [31]: 64%
3 | Cc1ccc(NC(=O)c2sc3nc4c(cc3c2N)C(=O)CCC4)cc1C | 23% | 32% | 0.602 µM | > 100 µM | > 100 µM | 5% | 99% | 4% | 29% | 15% | 18% | 42.7% | 14% | 43% | 9% | 35% | 10.7% | 13% | 35.7% | 37.3% | growth at 10 µM [32]: -63%; growth at 10 µM [1]: 1%; growth at 0.01 µM [3]: 106%; growth at 10 µM [6]: 56%; growth at 10 µM [14]: 63%; growth at 10 µM [17]: 4.9%; growth at 10 µM [33]: 11%; growth at 10 µM [34]: -10.3%; growth at 1 µM [23]: 22%; growth at 10 µM [25]: 31%; growth at 10 µM [29]: 27%; growth at 10 µM [30]: -9.22%; growth at 10 µM [31]: 56%
4 | CCc1cccc(C)c1NC(=O)c1sc2nc3c(cc2c1N)C(=O)CCC3 | 17% | 28% | 0.454 µM | > 100 µM | > 100 µM | 2% | 101% | 4% | 39% | 23% | 24.8% | 38% | 9% | 22% | -3% | 32% | 13% | 6% | 38% | 39% | growth at 10 µM [32]: -58%; growth at 1 µM [9]: 37%; growth at 0.1 µM [10]: 100%; growth at 10 µM [33]: 2.24%; growth at 10 µM [34]: -2.83%; growth at 10 µM [27]: 23.3%; growth at 10 µM [29]: 16%; growth at 10 µM [31]: 49%
